Common to all, as to format: functional
The test system of one assay is Micrococcus luteus. Nature of the assay: Antibacterial activity against Micrococcus luteus by two-fold serial dilution method. The essentials:
(§1)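 Standard two-fold serial dilution in 96-well microtest plates following NCCLS. Top dilutions printed as 32, 16, 8, 4, 2, 1, 0.5 ug/mL. Wells inoculated and held at 37 °C for 24 h. Growth judged visually and by spectrophotometer, in triplicate. MIC is the lowest concentration giving complete growth inhibition.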

In assay [1] the test system is Staphylococcus aureus. Nature of the assay: Antibacterial activity against methicillin-resistant Staphylococcus aureus N315 by two-fold serial dilution method. The essentials:
(§2)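 MIC read as the lowest concentration giving complete growth inhibition. Two-fold serial dilutions were made in 96-well plates following NCCLS, giving a series down to 0.5 µg/mL (…32, 16, 8, 4, 2, 1, 0.5). Plates were inoculated and incubated at 37 °C for 24 h. A DMSO-with-inoculum control without drug was included. Growth was monitored visually and spectrophotometrically, in triplicate.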

Assay [2] deals with Staphylococcus aureus. Nature of the assay: Antibacterial activity against Staphylococcus aureus ATCC 25923 by two-fold serial dilution method. The procedure, abridged:
as §1

In a further assay the test system is Bacillus spizizenii. Description: Antibacterial activity against Bacillus subtilis ATCC 6633 by two-fold serial dilution method. The essentials: as §1
A further assay concerns Pseudomonas aeruginosa. Nature of the assay: Antibacterial activity against Pseudomonas aeruginosa by two-fold serial dilution method. The essentials:
as §1

The subject of a further assay is Escherichia coli. Nature of the assay: Antibacterial activity against Escherichia coli DH52 by two-fold serial dilution method. The essentials: as §1
Another assay deals with Shigella dysenteriae. Nature of the assay: Antibacterial activity against Shigella dysenteriae by two-fold serial dilution method. The procedure, abridged:
as §2

The nature of assay [3]: Antibacterial activity against Eberthella typhosa by two-fold serial dilution method. The essentials: as §2
Another assay deals with Cyberlindnera jadinii. Description: Antifungal activity against Candida utilis after 24 hrs by microbroth dilution method. The conditions noted are these: Williopsis jadinii. The procedure, abridged: (§3)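 Spore suspension prepared in sterile distilled water from one-day-old cultures on Sabouraud agar, final 1-5 x 10^3 spores/mL. Compounds were serially diluted in RPMI 1640 to give eleven dilutions. Incubation at 35 °C for 24 h. Growth read visually and spectrophotometrically, in triplicate. MIC is the lowest concentration with complete inhibition.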

In a further assay the test system is Saccharomyces cerevisiae. Nature of the assay: Antifungal activity against Saccharomyces cerevisiae after 24 hrs by microbroth dilution method. The essentials:
as §3
Background: In broth dilution the organism is exposed to a series of concentrations in liquid medium.

For another assay, the system named is Candida albicans. Nature of the assay: Antifungal activity against Candida albicans ATCC 76615 after 24 hrs by microbroth dilution method. The settings on record: ATCC 76615, 24 h. The essentials: as §3
The subject of a further assay is Pichia norvegensis. Nature of the assay: Antifungal activity against Candida mycoderma after 24 hrs by microbroth dilution method.

In brackets after ≈: the same amount, converted by molar mass.

This passage reports MIC results from ChEMBL document CHEMBL3351780, “Novel hybrids of metronidazole and quinolones: synthesis, bioactive evaluation, cytotoxicity, preliminary antimicrobial mechanism and effect of metal ions on their transportation by human serum albumin” (Eur J Med Chem, 2014).

By MIC is commonly meant the least concentration at which growth counts as inhibited. A high value points to a need for much substance. In the case of `CCOC(=O)c1cn(CC(O)Cn2cnc([N+](=O)[O-])c2)c2cc(Cl)c(F)cc2c1=O` (racemic), the MIC with Micrococcus luteus amounted to 16 µg/mL (≈ 36.5 µM); in the assay on Staphylococcus aureus [1], 4 µg/mL (≈ 9.12 µM); with Staphylococcus aureus [2], 16 µg/mL (≈ 36.5 µM); against Bacillus spizizenii it was 16 µg/mL (≈ 36.5 µM); against Pseudomonas aeruginosa, 16 µg/mL (≈ 36.5 µM); against Escherichia coli, 32 µg/mL (≈ 72.9 µM). The MIC in the assay on Shigella dysenteriae amounted to 16 µg/mL (≈ 36.5 µM); in assay [3], 8 µg/mL (≈ 18.2 µM); in the assay on Cyberlindnera jadinii, 32 µg/mL (≈ 72.9 µM); in the assay on Saccharomyces cerevisiae, 64 µg/mL (≈ 146 µM); in the assay on Candida albicans, 32 µg/mL (≈ 72.9 µM); against Pichia norvegensis it was 128 µg/mL (≈ 292 µM).
For the compound `CCOC(=O)c1cn(CC(O)Cn2cnc([N+](=O)[O-])c2)c2cc(C(F)(F)F)ccc2c1=O` (racemic), the MIC in the assay on Micrococcus luteus was 8 µg/mL (≈ 17.6 µM); in the assay on Staphylococcus aureus [1], 4 µg/mL (≈ 8.8 µM); with Staphylococcus aureus [2], 8 µg/mL (≈ 17.6 µM); in the assay on Bacillus spizizenii, 4 µg/mL (≈ 8.8 µM); against Pseudomonas aeruginosa it was 64 µg/mL (≈ 141 µM); with Escherichia coli, 128 µg/mL (≈ 282 µM). Further, the MIC worked out at 16 µg/mL (≈ 35.2 µM) against Shigella dysenteriae; 64 µg/mL (≈ 141 µM) in [3]; 16 µg/mL (≈ 35.2 µM) in the assay with Cyberlindnera jadinii; 16 µg/mL (≈ 35.2 µM) against Saccharomyces cerevisiae; 16 µg/mL (≈ 35.2 µM) against Candida albicans; 32 µg/mL (≈ 70.4 µM) against Pichia norvegensis.
Take `CCOC(=O)c1cn(CC(O)Cn2c([N+](=O)[O-])cnc2C)c2c(Cl)cc(Cl)cc2c1=O` (racemic): the MIC against Micrococcus luteus came out at 16 µg/mL (≈ 34.1 µM); against Staphylococcus aureus [1] it was 32 µg/mL (≈ 68.2 µM); against Staphylococcus aureus [2], 16 µg/mL (≈ 34.1 µM); against Bacillus spizizenii it was 8 µg/mL (≈ 17 µM); in the assay on Pseudomonas aeruginosa it was 16 µg/mL (≈ 34.1 µM); in the assay with Escherichia coli, 16 µg/mL (≈ 34.1 µM). Moreover, the minimum inhibitory concentration (MIC) with Shigella dysenteriae amounted to 8 µg/mL (≈ 17 µM); in assay [3], 8 µg/mL (≈ 17 µM); with Cyberlindnera jadinii, 256 µg/mL (≈ 546 µM); in the assay on Saccharomyces cerevisiae, 128 µg/mL (≈ 273 µM); against Candida albicans, 64 µg/mL (≈ 136 µM); against Pichia norvegensis, 64 µg/mL (≈ 136 µM).
In the case of `CCOC(=O)c1cn(CC2CO2)c2ccc(C)cc2c1=O` (racemic), the figures for the MIC (against Bacillus spizizenii; in assay [3]; in the assay with Pichia norvegensis) were 64 µg/mL (≈ 223 µM), 2 µg/mL (≈ 6.96 µM) and 8 µg/mL (≈ 27.8 µM), respectively.
Regarding `CCOC(=O)c1cn(CC(O)Cn2c([N+](=O)[O-])cnc2C)c2c(F)cc(F)cc2c1=O` (racemic), the MIC with Micrococcus luteus is 4 µg/mL (≈ 9.17 µM); with Staphylococcus aureus [1], 16 µg/mL (≈ 36.7 µM); against Staphylococcus aureus [2], 8 µg/mL (≈ 18.3 µM); with Bacillus spizizenii, 32 µg/mL (≈ 73.3 µM); in the assay with Pseudomonas aeruginosa it was 4 µg/mL (≈ 9.17 µM); in the assay with Escherichia coli, 4 µg/mL (≈ 9.17 µM). Besides, the MIC in the assay with Shigella dysenteriae turned out to be 16 µg/mL (≈ 36.7 µM); in [3] it was 4 µg/mL (≈ 9.17 µM); in the assay with Cyberlindnera jadinii, 64 µg/mL (≈ 147 µM); against Saccharomyces cerevisiae, 64 µg/mL (≈ 147 µM); with Candida albicans, 128 µg/mL (≈ 293 µM); in the assay on Pichia norvegensis, 64 µg/mL (≈ 147 µM).
With `CCOC(=O)c1cn(CC(O)Cn2c([N+](=O)[O-])cnc2C)c2ccc(F)cc2c1=O` (racemic), the MIC in the assay on Micrococcus luteus was determined as 8 µg/mL (≈ 19.1 µM); against Staphylococcus aureus [1] it was 4 µg/mL (≈ 9.56 µM); with Staphylococcus aureus [2], 16 µg/mL (≈ 38.2 µM); with Bacillus spizizenii it was 8 µg/mL (≈ 19.1 µM); against Pseudomonas aeruginosa, 16 µg/mL (≈ 38.2 µM); against Escherichia coli, 8 µg/mL (≈ 19.1 µM). Moreover, the MIC in the assay with Shigella dysenteriae amounted to 8 µg/mL (≈ 19.1 µM); in [3] it was 4 µg/mL (≈ 9.56 µM); with Cyberlindnera jadinii, 128 µg/mL (≈ 306 µM); in the assay with Saccharomyces cerevisiae it was 32 µg/mL (≈ 76.5 µM); in the assay on Candida albicans, 64 µg/mL (≈ 153 µM); against Pichia norvegensis it was 128 µg/mL (≈ 306 µM).
In the case of `CCOC(=O)c1cn(CC(O)Cn2c([N+](=O)[O-])cnc2C)c2ccc(OC)cc2c1=O` (racemic), the MIC against Micrococcus luteus was 256 µg/mL (≈ 595 µM); against Staphylococcus aureus [1], 8 µg/mL (≈ 18.6 µM); in the assay with Staphylococcus aureus [2], 16 µg/mL (≈ 37.2 µM); against Bacillus spizizenii, 8 µg/mL (≈ 18.6 µM); in the assay on Pseudomonas aeruginosa, 64 µg/mL (≈ 149 µM); in the assay on Escherichia coli it was 8 µg/mL (≈ 18.6 µM). The MIC is 32 µg/mL (≈ 74.3 µM) in the assay with Shigella dysenteriae; 16 µg/mL (≈ 37.2 µM) in [3]; 256 µg/mL (≈ 595 µM) in the assay on Cyberlindnera jadinii; 2 µg/mL (≈ 4.65 µM) against Saccharomyces cerevisiae; 8 µg/mL (≈ 18.6 µM) with Candida albicans; 256 µg/mL (≈ 595 µM) against Pichia norvegensis.
In the case of `CCOC(=O)c1cn(CC(O)Cn2cnc([N+](=O)[O-])c2)c2c(F)cccc2c1=O` (racemic), the minimum inhibitory concentration (MIC) against Micrococcus luteus came out at 64 µg/mL (≈ 158 µM); against Staphylococcus aureus [1], 8 µg/mL (≈ 19.8 µM); in the assay on Staphylococcus aureus [2], 256 µg/mL (≈ 633 µM); in the assay with Bacillus spizizenii, 32 µg/mL (≈ 79.1 µM); in the assay on Pseudomonas aeruginosa it was 32 µg/mL (≈ 79.1 µM); in the assay with Escherichia coli, 32 µg/mL (≈ 79.1 µM). Further, the MIC against Shigella dysenteriae turned out to be 16 µg/mL (≈ 39.6 µM); in assay [3], 32 µg/mL (≈ 79.1 µM); in the assay with Cyberlindnera jadinii, 16 µg/mL (≈ 39.6 µM); with Saccharomyces cerevisiae it was 256 µg/mL (≈ 633 µM); in the assay on Candida albicans, 128 µg/mL (≈ 317 µM); against Pichia norvegensis, 256 µg/mL (≈ 633 µM).
For `CCOC(=O)c1cn(CC(O)Cn2cnc([N+](=O)[O-])c2)c2ccc(OC)cc2c1=O` (racemic), the MIC against Micrococcus luteus amounted to 512 µg/mL (≈ 1230 µM); in the assay on Staphylococcus aureus [1], 4 µg/mL (≈ 9.61 µM); in the assay on Staphylococcus aureus [2] it was 4 µg/mL (≈ 9.61 µM); in the assay on Bacillus spizizenii it was 64 µg/mL (≈ 154 µM); with Pseudomonas aeruginosa it was 64 µg/mL (≈ 154 µM); against Escherichia coli, 2 µg/mL (≈ 4.8 µM). Further, the MIC in the assay with Shigella dysenteriae came to 32 µg/mL (≈ 76.9 µM); in assay [3], 256 µg/mL (≈ 615 µM); in the assay on Cyberlindnera jadinii it was 8 µg/mL (≈ 19.2 µM); in the assay with Saccharomyces cerevisiae it was 4 µg/mL (≈ 9.61 µM); in the assay with Candida albicans, 16 µg/mL (≈ 38.4 µM); against Pichia norvegensis, 512 µg/mL (≈ 1230 µM).
